Data taken from ChEMBL document CHEMBL3393035, “Novel agonists of benzodiazepine receptors: design, synthesis, binding assay and pharmacological evaluation of 1,2,4-triazolo[1,5-a]pyrimidinone and 3-amino-1,2,4-triazole derivatives” (Bioorg Med Chem, 2015).
pIC50, pKi: −log10 of the molar value. Active and inactive are the calls of the source. No cut-off for these calls is given here.

Key:
[1] = tested on: Mus musculus; test: Anticonvulsant activity in ip dosed NMRI mouse assessed as reduction in MES-induced seizures by measuring occurrence of hind limb tonic extensions dosed 30 mins before MES injection and co-treated with 10 mg/kg BZD antagonist flumazenil and measured 30 mins post MES challenge; format: functional, organism-based; set-up: dose 10 mg/kg; conditions: Hindlimb
Method in brief: (§1)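 Male NMRI mice (18-22 g) were given drug i.p. at 5 ml/kg in DMSO:water (1:10), 30 min before maximal electroshock (60 Hz, 37.2 mA, 0.25 s). The read-out was occurrence of hind limb tonic extension.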

[2] = tested on: Mus musculus; test: Anticonvulsant activity in ip dosed NMRI mouse assessed as reduction in PTZ-induced lethal convulsion dosed 30 mins before PTZ injection and co-treated with BZD antagonist flumazenil and measured 30 mins post PTZ challenge; format: functional, organism-based
Method in brief: (§2)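 Male NMRI mice (18-22 g) were given drug i.p. at 5 ml/kg in DMSO:water (1:10), 30 min before PTZ 100 mg/kg i.p. (in water). Mice were watched for 30 min after PTZ and deaths were counted.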

[3] = tested on: Mus musculus; test: Anticonvulsant activity in ip dosed NMRI mouse assessed as reduction in MES-induced seizures by measuring occurrence of hind limb tonic extensions dosed 30 mins before MES injection and measured 30 mins post MES challenge; format: functional; conditions: Hindlimb; method in brief: as §1
[4] = tested on: Mus musculus; test: Hypnotic effect in NMRI albino mouse assessed as potentiation of pentobarbital sleeping time by measuring duration of loss of righting reflex at 1 mg/kg, ip dosed 30 mins before pentobarbital challenge; format: functional, organism-based; set-up: dose 1 mg/kg
Method in brief: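 Male NMRI mice (18-22 g), n=8 per group, received diazepam i.p. in DMSO:water (1:10), 5 ml/kg. Pentobarbital 65 mg/kg i.p. followed 30 min later. Sleep time was the duration of loss of righting reflex; mice were kept on an electric blanket against hypothermia. Data are mean + SEM.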

[5] = tested on: Mus musculus; test: Anticonvulsant activity in ip dosed NMRI mouse assessed as reduction in PTZ-induced lethal convulsion dosed 30 mins before PTZ injection and measured 30 mins post PTZ challenge; format: functional; method in brief: as §2
[6] = Displacement of [3H]-flumazenil from benzodiazepine receptor in Sprague-Dawley rat brain cortical membranes incubated for 35 mins
Method in brief: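 Rat cortex membranes: homogenized in ice-cold 30 mM Tris-HCl pH 7.4, washed by repeated centrifugation at 4°C, 37°C 30 min preincubation, stored -20°C. 100 µg membrane protein in 50 mM Tris-HCl pH 7.4 with 8.6×10^-5 nmol [3H]-flumazenil plus increasing competitor, 0.5 mL, 30°C 35 min; stopped by centrifugation. NSB with 100 µM diazepam; triplicates; IC50 by nonlinear regression.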

[7] = tested on: Mus musculus; test: Induction of anterograde amnesia in NMRI albino mouse assessed as reduction in latency to enter dark compartment at 1 mg/kg, ip by passive avoidance test; format: functional, organism-based; set-up: dose 1 mg/kg
Method in brief: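 Male NMRI mice (18-22 g), n=8 per group, received midazolam i.p. in distilled water, 5 ml/kg. In the passive avoidance test, mice were placed in the lit compartment on the testing day, 24 h later, and latency to enter the dark compartment was recorded. Data are mean + SEM.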

[8] = tested on: Mus musculus; test: Toxicity in NMRI albino mouse at 50 mg/kg, ip assessed as induction hypnosis measured after 24 hrs post dose; format: organism-based; set-up: dose 50 mg/kg, route intraperitoneal; conditions: in vivo
Method in brief: (§3)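 Ten randomly selected male NMRI mice given single i.p. doses of 50 or 150 mg/kg in DMSO:water 1:10 (5 ml/kg), then observed for 24 h for toxic reactions, sedation and hypnosis.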

[9] = tested on: Mus musculus; test: Hypnotic effect in NMRI albino mouse assessed as potentiation of pentobarbital sleeping time by measuring duration of loss of righting reflex at 0.625 mg/kg, ip dosed 30 mins before pentobarbital challenge; format: functional, organism-based; set-up: dose 0.625 mg/kg
Method in brief: (§4)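 Male NMRI mice, 18-22 g, 12 weeks old. Test agent and flumazenil (10 mg/kg) in DMSO:water 1:10, 5 ml/kg i.p., 30 min before pentobarbital 65 mg/kg i.p. (in water). Sleep time is the duration of loss of righting reflex. Mice kept on an electric blanket to prevent hypothermia. n=8 per group, mean + SEM.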

[10] = tested on: Mus musculus; test: Toxicity in NMRI albino mouse at 50 mg/kg, ip assessed as induction of toxic reactions measured after 24 hrs post dose; format: organism-based; set-up: dose 50 mg/kg, route intraperitoneal; conditions: in vivo; method in brief: as §3
[11] = tested on: Mus musculus; test: Toxicity in NMRI albino mouse at 150 mg/kg, ip assessed as induction sedation measured after 24 hrs post dose; format: organism-based; set-up: dose 150 mg/kg, route intraperitoneal; conditions: in vivo; method in brief: as §3
[12] = tested on: Mus musculus; test: Toxicity in NMRI albino mouse at 50 mg/kg, ip assessed as induction sedation measured after 24 hrs post dose; format: organism-based; set-up: dose 50 mg/kg, route intraperitoneal; conditions: in vivo; method in brief: as §3
[13] = tested on: Mus musculus; test: Hypnotic effect in NMRI albino mouse assessed as potentiation of pentobarbital sleeping time by measuring duration of loss of righting reflex dosed intraperitoneally 30 mins before pentobarbital challenge; format: functional; method in brief: as §4
[14] = tested on: Mus musculus; test: Induction of anterograde amnesia in NMRI albino mouse assessed as reduction in latency to enter dark compartment at 0.325 to 2.5 mg/kg, ip by passive avoidance test; format: functional, organism-based
Method in brief: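 Male NMRI mice (18-22 g) dosed i.p. in DMSO:water 1:10 (5 ml/kg), 30 min before the test; midazolam 1 mg/kg i.p. in water as reference. On the testing day, 24 h after training, each mouse is placed in the lit compartment and latency to enter the dark compartment is recorded. n=8 per group, mean + SEM.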

[15] = tested on: Mus musculus; test: Toxicity in NMRI albino mouse at 150 mg/kg, ip assessed as induction hypnosis measured after 24 hrs post dose; format: organism-based; set-up: dose 150 mg/kg, route intraperitoneal; conditions: in vivo; method in brief: as §3
[16] = tested on: Mus musculus; test: Hypnotic effect in NMRI albino mouse assessed as potentiation of pentobarbital sleeping time by measuring duration of loss of righting reflex at 1.25 to 5 mg/kg, ip co-treated with 10 mg/kg BZD receptor antagonist flumazenil; format: functional, organism-based; method in brief: as §4
[17] = tested on: Mus musculus; test: Toxicity in NMRI albino mouse at 150 mg/kg, ip assessed as induction of toxic reactions measured after 24 hrs post dose; format: organism-based; set-up: dose 150 mg/kg, route intraperitoneal; conditions: in vivo; method in brief: as §3

CN1C(=O)CN=C(c2ccccc2)c2cc(Cl)ccc21 [DIAZEPAM]
Activity [1]: inactive
Activity [2]: inactive
ED50 [3]: 0.74 mg/kg
Activity [4]: Active
ED50 [5]: 0.75 mg/kg
pIC50 [6]: 8.60
pKi [6]: 8.82

Nc1nnc(-c2ccccc2)n1Cc1ccccc1Cl
pIC50 [6]: 8.65
pKi [6]: 8.86

Nc1nnc(-c2ccccc2)n1Cc1ccc(F)cc1
pIC50 [6]: 8.35
pKi [6]: 8.56

Nc1nnc(-c2ccccc2)n1Cc1ccccc1
pIC50 [6]: 9.06
pKi [6]: 9.28

Cc1cc(=O)n2nc(-c3ccccc3)n(Cc3ccccc3)c2n1
pIC50 [6]: 8.62
pKi [6]: 8.84

Cc1ncc2n1-c1ccc(Cl)cc1C(c1ccccc1F)=NC2
Activity [7]: Active

Cc1cc(=O)n2nc(-c3ccccc3)n(Cc3ccc(F)cc3)c2n1
pIC50 [6]: 8.80
pKi [6]: 9.01

Cc1cc(=O)n2nc(-c3ccccc3)n(Cc3ccccc3Cl)c2n1
Activity [8]: Toxic
Activity [1]: inactive
Activity [9]: inactive
Activity [2]: inactive
Activity [10]: Non-toxic
Activity [11]: Toxic
Activity [12]: Toxic
ED50 [3]: 15 mg/kg
Activity [13]: Dose-dependent effect
ED50 ([13]; ip): 5 mg/kg
Activity [14]: Active
ED50 [5]: 56.6 mg/kg
Activity [15]: Toxic
Activity [16]: inactive
pIC50 [6]: 9.17
pKi [6]: 9.38
Activity [17]: Non-toxic
